Measured values taken from the EternaBench riboswitch data.

What was measured:
[1] = tested on: MS2 coat protein; experiment: apparent Kd, MS2 coat protein; higher = weaker binding; RNA-MaP array
Procedure, shortened: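 Designed RNAs were transcribed on an Illumina sequencing chip from sequenced DNA templates. They were incubated at room temperature with fluorescently labeled MS2 coat protein at 1.5 nM to 3 μM, for 0.8–1.5 h at the lowest to 10–20 min at the highest concentrations, in Tris-HCl pH 7.5 buffer with KCl, MgCl2, BSA, DTT, tRNA and Tween20, with or without input ligand. Apparent Kd is the median of per-cluster binding-curve fits. Designs measured on fewer than 10 clusters were excluded.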

[2] = tested on: MS2 coat protein; experiment: apparent Kd, MS2 coat protein; higher = weaker binding; RNA-MaP array; FMN 200 µM where present
Procedure, shortened: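 Designs were transcribed by stalled E. coli RNA polymerase on Illumina sequencing-chip clusters. They were titrated with SNAP-549-labelled MS2 coat protein from 0.7 or 1.5 nM, doubling to 3 µM, without and then with constant ligand. Buffer: 100 mM Tris-HCl pH 7.5, 80 mM KCl, 4 mM MgCl2, BSA, DTT, yeast tRNA, Tween-20. Green signal was normalised to red-channel RNA signal and control-cluster median Fmax. Apparent Kd is the median of filtered per-cluster binding-curve fits.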

[3] = designed as: OFF switch for flavin mononucleotide, no ligand
[4] = ligand present: flavin mononucleotide, designed as: OFF switch for flavin mononucleotide
[5] = designed as: ON switch for flavin mononucleotide, no ligand
[6] = ligand present: flavin mononucleotide, designed as: ON switch for flavin mononucleotide

Sequence	apparent Kd [2, 3]	apparent Kd [2, 4]	further results
UAUUUGGGCAAGAAGGCAGGUUACAGCCAGCAUUAUCCACAUGAGGAUCACCCAUGUUCGGCGACUGAGGAUAUUGCCAAACCU			apparent Kd [1, 3]: 38.5 nM; apparent Kd [1, 4]: 37.5 nM
GAGCCACAUGAGGAUCACCCAUGUCAGGAUAUCGCAAGCGGGAAUAAGCCAACGUCUACGAGAAGGGACUAAUG			apparent Kd [1, 3]: 9.79 nM; apparent Kd [1, 4]: 10.3 nM
ACAGACAAGUAGAAGGCAAUGAGGAGUGAAAAUUGAGGAUAUACCAGCAUGAGUGCCUACAUGAGGAUCACCCAUGUGUAGAUU			apparent Kd [1, 3]: 388 nM; apparent Kd [1, 4]: 395 nM
GCACACAUGAGUUAGGAUAUAUGUUGUGAGACAUGAGGAUCACCCAUGUGUGCAUUGCUUAUAAUAUAGAAGGAACCCAGGUCGGC			apparent Kd [1, 5]: 25.5 nM; apparent Kd [1, 6]: 17.1 nM
AGAAGGCUACAGAAGGGACACACACGGUGGGAGUCAGGAUAUGUAGUGAAAACGUUACAUGAGGAUCACCCAUGUAGACCUUCC			apparent Kd [2, 5]: 141 nM; apparent Kd [2, 6]: 18.4 nM
CUCAUGUGAGGAUAUCAGUAGUGAUACGAUAGUAUUACUGCUGAGAAGGUACAUGAGGAUCACCCAUGUUCCUC	26.9 nM	37.8 nM	
CGAUCACAUGUCAGGAUAUGCGAGCUUGUAUCGCCGUAGAAGGGACAUGAGGAUCACCCAUGUCCGAUCAUUCG	28.3 nM	52.1 nM	
GCAGGGUAUGAGAAGGCAUAAUUUAUCUUACCACAUGUUUACAUGAGGAUCACCCAUGUUUCCUAUGAGGAUAUCAUACCGUGC	12.4 nM	9.98 nM	
UCGCUGCGAGGAUAUACAUGAGGAUCACCCAUGUACGGGUCCGGGUCUUCGUCUAUUGGUAGAAGGCGCAGUGA	54.2 nM	277 nM	
GGGUCAUAUGUUAGGAUAUUGGAGGCAAGUGCCGUUAAGAAGGAACAUGAGGAUCACCCAUGUCUAACUGACUU	34.5 nM	66 nM	
GCGAUAACAUGAGGAUCACCCAUGUAUGUGGCGGGCCCUACGAGAAGGCCAUGUAACAAAUACAUGGAGGAUAUCGGAUGAGUU			apparent Kd [2, 5]: 153 nM; apparent Kd [2, 6]: 26.6 nM
UCAAAUGCCGUAGGAUAUAAUGUGCGCCGUCCGUGAGAUGUAAAUUGACAUGAGGAUCACCCAUGUUAGAAGGGCGGCAUCAGC	5.88 nM	5.92 nM	
UUCUUGGCAGGAUAUGCUUUUUUAGACAUGAGGAUCACCCAUGUGAUUAUUUUUGGUUUUGCAGAAGGGCCUUAAU	65.4 nM	87.2 nM	
GCUGUCGUAUGAGGAUAUGGUCAGCUUUGCUGACCAGAAGGCAUGUCAAUAGACAUGAGGAUCACCCAUGUAGUAAAGACAGCA			apparent Kd [2, 5]: 402 nM; apparent Kd [2, 6]: 39 nM
AAAAGACAUGAGGAUCACCCAUGUAAAAACGUGGGAGGAUAUGUAUGGAAACCAGACUGUACAGAAGGCCUUUGUC			apparent Kd [2, 5]: 138 nM; apparent Kd [2, 6]: 164 nM
UAAGUUUAGGUAGGAUAUACUUUAAAUUUCUCUAUCCAUACAUGAGGAUCACCCAUGUUUACAUUGUAGAAGGACCACUAUGUU	24.6 nM	20.4 nM	
GGGUGACAUGAGGAUCACCCAUGUCAGGAUAUGAUACUAUGUACUUCGGUACAUAGUAUCAGAAGGGACAUAAA	104 nM	27.1 nM	
UUGUUACAUGAGGAUCACCCAUGUGAGGAUAUGGUUCGGUACUGUCAUGUCGCGUACUCCAGAAGGCACAUGUU	97.1 nM	303 nM	
AUGACAUGCAGAGCGCAACGGCGUACAUGAGGAUCACCCAUGUAGGAUAUACUACACAAAGUGUAGUAGAAGGACAUGCGACUG	18.6 nM	21.3 nM	
GCACCUUUAUUUGAACCGAUACGAACAUGAGGAUCACCCAUGUAGGAUAUGCUAAAAGUUGUGUUGCAGAAGGACAUUUAGUGC	9.36 nM	8.98 nM	
ACUAGGCGAGGAUAUACAUGCUUAACACAGCGAAAGCUGUGACAUGAGGAUCACCCAUGUAGAAGGCGCAAAUA	54.1 nM	365 nM	
